Test results as given in ChEMBL document CHEMBL4842351, “Synthesis and evaluation of novel and potent protease activated receptor 4 (PAR4) antagonists based on a quinazolin-4(3H)-one scaffold” (Eur J Med Chem, 2021).
One block for each molecule: values may come before it. The source made the active and inactive calls. No cut-off for these calls is given here.

What was measured:
[1] = biological target: T1, Proteinase-activated receptor 4 (Homo sapiens) (UniProt Q96RI0); assay: Antagonist activity at PAR4 in human platelet-rich plasma assessed as inhibition of PAR4 AP AYPGKF-NH2-induced platelet aggregation at 0.2 uM by photo-turbidimetry assay relative to control; assay type: functional
T1 sequence (whole entry): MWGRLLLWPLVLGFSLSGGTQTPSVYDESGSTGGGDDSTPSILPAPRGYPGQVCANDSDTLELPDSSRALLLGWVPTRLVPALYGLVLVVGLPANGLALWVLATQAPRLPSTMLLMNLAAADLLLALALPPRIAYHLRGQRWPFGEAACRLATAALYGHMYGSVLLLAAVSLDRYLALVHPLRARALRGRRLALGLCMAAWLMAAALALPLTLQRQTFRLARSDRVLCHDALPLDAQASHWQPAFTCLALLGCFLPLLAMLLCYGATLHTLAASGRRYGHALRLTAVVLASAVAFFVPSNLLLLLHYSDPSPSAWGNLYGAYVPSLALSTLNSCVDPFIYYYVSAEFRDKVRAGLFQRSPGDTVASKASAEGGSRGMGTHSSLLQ
Outline: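 Human PRP from donated blood, spun at 160×g for 15 min, then adjusted to 3×10⁸/mL with PPP (2000×g, 15 min). Compound or saline vehicle preincubated with PRP for 5 min at 37 °C. Aggregation induced by AYPGKF-NH₂; maximal aggregation measured by light transmittance for 5 min. Percent inhibition at a single point; IC50 from ≥5 concentrations by curve fitting.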

[2] = biological target: T2, Proteinase-activated receptor 4 (Homo sapiens, UniProt Q96RI0); assay: Antagonist activity at human PAR4 expressed in Ga15-HEK293 cells assessed as reduction in PAR4 AP AYPGKF-NH2-induced cytosolic calcium incubated for 24 hrs by FLIPR - calcium mobilization assay; assay type: functional, cell-based
T2 sequence (Q96RI0 whole entry): T1 sequence (whole entry)
Outline: (§1)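 HEK293/Gα15 cells stably expressing human PAR1, PAR2 or PAR4, seeded at 45,000 cells/well and grown for 24 h at 37 °C, 5% CO₂. Cells loaded with calcium dye for 60 min at 37 °C in the dark. Compounds diluted from DMSO in HBSS and preincubated in the dark at room temperature. Agonists: SFFLRR (PAR1), 2-furoyl-LIGRLO-NH₂ (PAR2), AYPGKF-NH₂ (PAR4). Fluorescence read on FLIPR; 10-point half-log curves; mean of ≥2 determinations.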

[3] = biological target: T3, Proteinase-activated receptor 1 (Homo sapiens, UniProt P25116); assay: Antagonist activity at human PAR1 expressed in Ga15-HEK293 cells assessed as reduction in PAR1 AP SFFLRR-NH2-induced cytosolic calcium incubated for 24 hrs by FLIPR - calcium mobilization assay; assay type: functional, cell-based; outline: as §1
T3 sequence (P25116 whole entry): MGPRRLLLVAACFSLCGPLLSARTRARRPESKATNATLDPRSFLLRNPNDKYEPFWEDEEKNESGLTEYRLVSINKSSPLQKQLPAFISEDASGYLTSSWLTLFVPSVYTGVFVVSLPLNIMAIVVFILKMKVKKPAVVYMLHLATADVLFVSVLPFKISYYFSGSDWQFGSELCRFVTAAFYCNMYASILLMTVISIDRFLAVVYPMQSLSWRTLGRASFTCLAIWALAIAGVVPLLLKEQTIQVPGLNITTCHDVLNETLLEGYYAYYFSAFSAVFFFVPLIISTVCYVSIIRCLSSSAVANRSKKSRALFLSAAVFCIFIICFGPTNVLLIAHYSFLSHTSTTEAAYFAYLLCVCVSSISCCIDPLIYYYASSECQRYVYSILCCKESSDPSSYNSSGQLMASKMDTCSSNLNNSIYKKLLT

[4] = biological target: T4, Proteinase-activated receptor 2 (Homo sapiens, UniProt P55085); assay: Antagonist activity at human PAR2 expressed in Ga15-HEK293 cells assessed as reduction in PAR2 AP 2-furoyl-LIGRLO-NH2-induced cytosolic calcium incubated for 24 hrs by FLIPR - calcium mobilization assay; assay type: functional, cell-based; outline: as §1
T4 sequence (P55085 whole entry): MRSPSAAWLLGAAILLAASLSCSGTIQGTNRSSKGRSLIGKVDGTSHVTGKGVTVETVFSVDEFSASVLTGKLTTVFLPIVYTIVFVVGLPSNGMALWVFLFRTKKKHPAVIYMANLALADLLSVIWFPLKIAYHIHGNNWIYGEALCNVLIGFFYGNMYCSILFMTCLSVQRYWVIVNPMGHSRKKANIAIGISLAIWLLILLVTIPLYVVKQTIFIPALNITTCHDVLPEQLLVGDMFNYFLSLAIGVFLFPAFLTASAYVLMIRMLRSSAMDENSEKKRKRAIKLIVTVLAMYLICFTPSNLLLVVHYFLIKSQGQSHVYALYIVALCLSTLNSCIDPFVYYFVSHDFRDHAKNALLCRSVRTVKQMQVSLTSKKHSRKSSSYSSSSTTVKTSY

[5] = Metabolic stability in human liver microsomes assessed as half life incubated for 60 mins by LC-MS/MS analysis; assay type: ADME, Microsome
[6] = Metabolic stability in human liver microsomes assessed as intrinsic clearance incubated for 60 mins by LC-MS/MS analysis; assay type: ADME, Microsome; details: 1 h
[7] = Metabolic stability in rat liver microsomes assessed as half life incubated for 60 mins by LC-MS/MS analysis; assay type: ADME, Microsome
Outline: (§2)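 Human, rat or mouse liver microsomes in potassium phosphate buffer at pH ~7.4, warmed to 37 °C with compound (DMSO stock diluted in acetonitrile). Reaction started with NADPH; no-NADPH negative controls. Aliquots taken at 0 and 60 min, quenched in ice-cold acetonitrile with internal standard, and parent measured by LC/MS/MS. t1/2 = 0.693/k from ln concentration vs time; CLint derived from t1/2. Triplicate; mean ± SD.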

[8] = Metabolic stability in rat liver microsomes assessed as intrinsic clearance incubated for 60 mins by LC-MS/MS analysis; assay type: ADME, Microsome; details: 1 h; outline: as §2
[9] = Metabolic stability in mouse liver microsomes assessed as half life incubated for 60 mins by LC-MS/MS analysis; assay type: ADME, Microsome; outline: as §2
[10] = Metabolic stability in mouse liver microsomes assessed as intrinsic clearance incubated for 60 mins by LC-MS/MS analysis; assay type: ADME, Microsome; details: 1 h; outline: as §2
[11] = Cytotoxicity against HEK293T cells assessed as cell viability at 1 uM incubated for 48 hrs by CCK-8 assay; assay type: cell-based, HEK-293T; details: human, read-out: Activity
Outline: (§3)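 HEK293 cells in exponential growth, 4000/well, left to adhere overnight, then exposed to three compound concentrations for 48 h. Equal-volume DMSO served as control. CCK-8 added for 2 h at 37 °C in the dark, absorbance read at 450 nm. Viability = OD sample/OD control × 100; mean ± SD, n=3.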

[12] = Cytotoxicity against HEK293T cells assessed as cell viability at 10 uM incubated for 48 hrs by CCK-8 assay; assay type: cell-based, HEK-293T; details: human, read-out: Activity; outline: as §3
[13] = Cytotoxicity against HEK293T cells assessed as cell viability at 20 uM incubated for 48 hrs by CCK-8 assay; assay type: cell-based, HEK-293T; details: human, read-out: Activity; outline: as §3
Platelet [14] = assay: Antiplatelet activity against AYPGKF-NH2-induced human platelet in platelet rich plasma assessed as inhibition of platelet aggregation at 10 uM by photo-turbidimetry method; assay type: functional, cell-based
Outline: (§4)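 Human PRP prepared as for the aggregation assay and adjusted to 3×10⁸/mL. Compound preincubated for 5 min at 37 °C, then aggregation triggered by AYPGKF, SFLLRN, collagen, ADP or U46619. Maximum percent inhibition taken from 5 min light-transmittance traces. Mean ± SD, n=3.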

Platelet [15] = assay: Antiplatelet activity against SFLLRN-NH2-induced human platelet in platelet rich plasma assessed as inhibition of platelet aggregation at 10 uM by photo-turbidimetry method; assay type: functional, cell-based; outline: as §4
Platelet [16] = assay: Antiplatelet activity against collagen-induced human platelet aggregation in platelet in platelet rich plasma assessed as inhibition of platelet aggregation at 10 uM by photo-turbidimetry method; assay type: functional, cell-based; outline: as §4
Platelet [17] = assay: Antiplatelet activity against ADP-induced human platelet aggregation in platelet in platelet rich plasma assessed as inhibition of platelet aggregation at 10 uM by photo-turbidimetry method; assay type: functional, cell-based; outline: as §4
Platelet [18] = assay: Antiplatelet activity against U46619-induced human platelet aggregation in platelet in platelet rich plasma assessed as inhibition of platelet aggregation at 10 uM by photo-turbidimetry method; assay type: functional, cell-based; outline: as §4

Structure (SMILES): COc1cc(Cl)c2nc(-c3cc(C)cc4c(=O)n(C)c(C)nc34)sc2c1
inhibition [1]: 39.8%

Structure (SMILES): COc1cc(F)c2nc(-c3cc(C)cc4c(=O)n(C(C)C)cnc34)sc2c1
inhibition [1]: 10.2%

Structure (SMILES): COc1cc(F)c2nc(-c3cccc4c(=O)n(C)cnc34)sc2c1
inhibition [1]: 18.7%

Structure (SMILES): Cc1cc(-c2ccc(F)cc2O)c2ncn(C)c(=O)c2c1
inhibition [1]: 6.5%

Structure (SMILES): CCn1cnc2c(-c3nc4c(F)cc(OC)cc4s3)cc(C)cc2c1=O
inhibition [1]: 18.8%

Structure (SMILES): CCCCc1cc(-c2nc3c(Cl)cc(OC)cc3s2)c2ncn(C)c(=O)c2c1
inhibition ([1]; filed as antagonist): 47.6%

Structure (SMILES): COc1cc(F)c2nc(-c3cc(C)cc4c(=O)n(C)c(C)nc34)sc2c1
inhibition [1]: 20.1%

Structure (SMILES): Cc1cc(-c2nc3c(s2)CCCC3)c2ncn(C)c(=O)c2c1
IC50 [2]: 5.7 nM | IC50 [3]: > 3160 nM | IC50 [4]: > 1000 nM

Structure (SMILES): Cc1cc(-c2nc3c(Cl)cc4c(c3s2)OCCO4)c2ncn(C)c(=O)c2c1
inhibition [1]: 35.7%

Structure (SMILES): CCCCc1cc(-c2nc3c(s2)CCCC3)c2ncn(C)c(=O)c2c1
inhibition [1]: 25.7%

Structure (SMILES): COCn1cnc2c(-c3nc4c(Cl)cc(OC)cc4s3)cc(C)cc2c1=O
inhibition ([1]; filed as antagonist): 45.3%

Structure (SMILES): CCc1cc(-c2nc3c(s2)CCCC3)c2ncn(C)c(=O)c2c1
inhibition [1]: 25.7%

Structure (SMILES): Cc1cc(-c2nc3c(s2)CCCC3)c2nc[nH]c(=O)c2c1
inhibition ([1]; filed as antagonist): 41.6%

More lines, main results first:

IC50 [2]: 1.2 nM | IC50 [3]: > 3160 nM | IC50 [4]: > 1000 nM | half-life [5]: 7.4 h | CLH [6]: 3.51 mL/min/g | half-life [7]: 5.38 h | CLH [8]: 7.73 mL/min/g | half-life [9]: 7.13 h | CLH [10]: 12.8 mL/min/g
Structure (SMILES): Cc1cc(-c2nc3c(Cl)cc(OCCNS(=O)(=O)c4ccc(C(F)(F)F)cc4)cc3s2)c2ncn(C)c(=O)c2c1
viability at 48 h, 1 µM [11]: 87.7% | viability at 48 h, 10 µM [12]: 76.8% | viability at 48 h, 20 µM [13]: 61.8% | Activity (Platelet [14]): Active | Activity (Platelet [15]): inactive | Activity (Platelet [16]): inactive | Activity (Platelet [17]): inactive | Activity (Platelet [18]): inactive

inhibition [1]: 30.5%
Structure (SMILES): Cc1ccc(S(=O)(=O)NCCOc2cc(Cl)c3nc(-c4cc(C)cc5c(=O)n(C)cnc45)sc3c2)cc1

inhibition [1]: 21.3%
Structure (SMILES): Cc1cc(-c2nc3c(Cl)cc(Cl)cc3s2)c2ncn(C)c(=O)c2c1

inhibition ([1]; filed as antagonist): 47.1%
Structure (SMILES): Cc1cc(-c2nc3c(Cl)cc(OCCNS(=O)(=O)c4ccc(Cl)cc4Cl)cc3s2)c2ncn(C)c(=O)c2c1

inhibition ([1]; filed as antagonist): 54.1%
Structure (SMILES): Cc1cc(-c2nc3c(Cl)cc(OCCNC(=O)OC(C)(C)C)cc3s2)c2ncn(C)c(=O)c2c1

inhibition [1]: 15.2%
Structure (SMILES): COc1cc(Cl)c2nc(-c3cc(C)cc4c(=O)n(C(C)C)cnc34)sc2c1

inhibition [1]: 32.3%
Structure (SMILES): Cc1cc(-c2nc3c(Cl)cc(OCCNS(=O)(=O)c4ccc(Cl)cc4)cc3s2)c2ncn(C)c(=O)c2c1

inhibition [1]: 17.9%
Structure (SMILES): Cc1cc(-c2nc3c(Cl)cc(OCCNS(=O)(=O)c4ccccc4)cc3s2)c2ncn(C)c(=O)c2c1
